This note sets out measurements from ChEMBL document CHEMBL4190276, “Design, synthesis and evaluation of coumarin-pargyline hybrids as novel dual inhibitors of monoamine oxidases and amyloid-β aggregation for the treatment of Alzheimer's disease” (Eur J Med Chem, 2017).

Molecules are shown by their SMILES.

In data set [1] the target is T1, Amine oxidase [flavin-containing] B (Homo sapiens, UniProt P27338).
T1 sequence (P27338 whole entry): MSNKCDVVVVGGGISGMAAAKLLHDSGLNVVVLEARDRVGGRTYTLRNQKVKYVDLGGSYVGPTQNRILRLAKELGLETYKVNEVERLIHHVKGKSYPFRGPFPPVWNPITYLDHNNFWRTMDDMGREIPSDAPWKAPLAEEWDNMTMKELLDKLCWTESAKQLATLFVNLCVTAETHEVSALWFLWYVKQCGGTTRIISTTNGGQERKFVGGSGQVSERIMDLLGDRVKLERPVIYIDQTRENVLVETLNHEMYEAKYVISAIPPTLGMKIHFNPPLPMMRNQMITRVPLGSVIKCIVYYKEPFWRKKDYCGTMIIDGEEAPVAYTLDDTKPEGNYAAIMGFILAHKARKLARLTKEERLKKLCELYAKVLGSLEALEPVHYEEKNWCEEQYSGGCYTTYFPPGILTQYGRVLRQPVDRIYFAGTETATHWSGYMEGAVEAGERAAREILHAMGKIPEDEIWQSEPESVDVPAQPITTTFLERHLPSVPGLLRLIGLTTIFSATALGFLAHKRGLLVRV
Kind of data set: Inhibition of recombinant human MAO-B using p-tyramine as substrate preincubated for 15 mins followed by substrate addition measured after 20 mins by amplex red reagent based fluorescence assay.

Data set [2] deals with T1, Amine oxidase [flavin-containing] B. Nature of the data set: Irreversible inhibition of recombinant human MAO-B at 30 nM using p-tyramine as substrate preincubated for 15 to 60 mins followed by substrate addition and subsequent two-fold enzyme dilution measured after 15 mins by amplex red reagent based fluorescence assay. The following applies: 0.25 h, 0.03 µM.
The species entered for a further data set is Homo sapiens. Nature of the data set: Selectivity index, ratio of IC50 for recombinant human MAO-A to IC50 for recombinant human MAO-B. Summed up: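 Commercial human MAO-A (1.1 μg protein) and MAO-B (7.5 μg protein) adjusted to equal velocity (165 pmol p-tyramine/min). Compounds from 10 mM DMSO stock diluted in 0.05 M potassium phosphate, pH 7.4. Preincubated with enzyme 15 min at 37 °C in the dark; 200 μM Amplex Red, 2 U/mL HRP, 2 mM p-tyramine added for 20 min at 37 °C.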

Data set [3] concerns the target T2, Amine oxidase [flavin-containing] A (Homo sapiens, UniProt P21397).
T2 sequence (P21397 whole entry): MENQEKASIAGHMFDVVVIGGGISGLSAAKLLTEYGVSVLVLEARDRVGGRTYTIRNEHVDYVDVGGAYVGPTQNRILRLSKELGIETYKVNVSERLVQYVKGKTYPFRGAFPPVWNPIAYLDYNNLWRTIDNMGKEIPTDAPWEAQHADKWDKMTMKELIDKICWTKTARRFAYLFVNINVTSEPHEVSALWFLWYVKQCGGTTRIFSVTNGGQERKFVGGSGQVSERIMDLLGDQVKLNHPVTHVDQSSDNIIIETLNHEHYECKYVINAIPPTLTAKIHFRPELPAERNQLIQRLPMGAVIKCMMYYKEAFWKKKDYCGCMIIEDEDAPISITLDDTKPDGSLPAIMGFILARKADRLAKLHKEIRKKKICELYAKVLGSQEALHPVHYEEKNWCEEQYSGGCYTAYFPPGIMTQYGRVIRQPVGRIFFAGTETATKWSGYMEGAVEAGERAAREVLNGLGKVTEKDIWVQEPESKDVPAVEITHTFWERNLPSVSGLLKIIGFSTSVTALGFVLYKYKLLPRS
Nature of the data set: Inhibition of recombinant human MAO-A using p-tyramine as substrate preincubated for 15 mins followed by substrate addition measured after 20 mins by amplex red reagent based fluorescence assay.

Data set [4] is described as follows: Permeability of the compound in PBS/EtOH at […] after 16 hrs by PAMPA. The data set is classed as ADME. The following applies: read-out: Peff.
In data set [5] the test system is Mus musculus. Kind of data set: Nephrotoxicity in Kunming mouse at 2.4 mmol/kg, po administered as single dose via gavage measured continuously for first 4 hrs, intermittently for next 24 hrs and occasionally thereafter for 14 days […]. Particulars: in vivo; call rule not given here. The data set is classed as toxicity, organism-based. Summed up:
(§1)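 Male KM mice (18–20 g) received a single oral 2.4 mmol/kg dose in 0.5% CMC-Na suspension after an overnight fast. All animals were sacrificed on day 14 after dosing, and heart, liver and kidneys were examined macroscopically for damage.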

Data set [6] concerns the target Amyloid-beta precursor protein (Homo sapiens) (UniProt P05067). Nature of the data set: Inhibition of self-induced Amyloid beta (1 to 42) (unknown origin) aggregation at 25 uM after 48 hrs by thioflavin T-based fluorometric assay relative to control. Summed up:
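Aβ1-42 stock (2000 μM in 1% ammonium hydroxide) diluted in 50 mM phosphate pH 7.4. Peptide (final 25 μM) incubated with or without compound (25 μM) at 37 °C for 48 h. Then diluted in 50 mM glycine-NaOH pH 8.0 containing 5 μM thioflavin T, read after 5 min (ex 446/em 490 nm). Inhibition = (1 − IFi/IFc) × 100 after blank subtraction. Mean ± SD of three independent experiments.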

In data set [7] the test system is Mus musculus. Nature of the data set: Acute toxicity in Kunming mouse assessed as abnormal change in body weight at 2.4 mmol/kg, po administered as single dose via gavage measured continuously for first 4 hrs, intermittently for next 24 hrs and occasionally thereafter for 14 days. The data set is classed as organism-based. Particulars: in vivo. In a few lines: (§2)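 Male KM mice (22 days old, 18–20 g), 15 in total, randomly split into 3 groups of 5. Kept on a 12 h light/dark cycle at 20-22 °C and 60-70% humidity, fasted overnight with free water. Single oral dose of 2.4 mmol/kg suspended in 0.5% CMC-Na. Mortality, behaviour, water and food intake, and body weight followed over 14 days.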

Data set [8] concerns Mus musculus. Kind of data set: Cardiotoxicity in Kunming mouse at 2.4 mmol/kg, po administered as single dose via gavage measured continuously for first 4 hrs, intermittently for next 24 hrs and occasionally thereafter for 14 days by […]. It counts as toxicity, organism-based. The following applies: in vivo. In a few lines:
as §1

Data set [9] deals with Mus musculus. Kind of data set: Acute toxicity in Kunming mouse assessed as effect on serum ALT level at 2.4 mmol/kg, po administered as single dose via gavage measured continuously for first 4 hrs, intermittently for next 24 hrs and occasionally thereafter for 14 days. It counts as organism-based. Particulars: in vivo. In a few lines:
(§3)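 Male KM mice (18–20 g), fasted overnight, given one oral 2.4 mmol/kg dose suspended in 0.5% CMC-Na. On day 14, orbital blood was collected before decapitation and serum AST and ALT activities measured against a control group. Mean ± SD of three independent experiments.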

In data set [10] the test system is Mus musculus. Kind of data set: Hepatotoxicity in Kunming mouse at 2.4 mmol/kg, po administered as single dose via gavage measured continuously for first 4 hrs, intermittently for next 24 hrs and occasionally thereafter for 14 days by […]. Particulars: in vivo. It counts as toxicity, organism-based. In a few lines: as §1
Data set [11] deals with Mus musculus. Nature of the data set: Acute toxicity in Kunming mouse assessed as mortality at 2.4 mmol/kg, po administered as single dose via gavage measured continuously for first 4 hrs, intermittently for next 24 hrs and occasionally thereafter for 14 days. The data set is classed as organism-based. The following applies: in vivo. Summed up:
as §2

A further data set concerns PC-12. Nature of the data set: Cytotoxicity against rat PC12 cells assessed as reduction in cell viability up to 100 uM after 24 hrs by MTT assay. The data set is classed as cell-based. The following applies: pc-12, 24 h. Summed up: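 PC12 cells grown at 37 °C, 5% CO2 in DMEM with 10% bovine calf serum and penicillin/streptomycin; seeded 10,000 cells/well, switched to serum-free medium, then exposed to compound (0–100 μM) for 24 h. MTT added for 4 h at 37 °C, formazan dissolved in DMSO, absorbance read at 570 nm (reference 630 nm). Mean ± SD of three independent experiments.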
A general note: Tetrazolium dyes change colour on reduction, which living cells bring about.

Data set [12] has as its system Mus musculus. Nature of the data set: Acute toxicity in Kunming mouse assessed as abnormal change in water consumption at 2.4 mmol/kg, po administered as single dose via gavage measured continuously for first 4 hrs, intermittently for next 24 hrs and occasionally thereafter for 14 days. The data set is classed as organism-based. The following applies: in vivo. Summed up:
as §2

Data set [13] concerns Mus musculus. Kind of data set: Acute toxicity in Kunming mouse assessed as effect on serum AST level at 2.4 mmol/kg, po administered as single dose via gavage measured continuously for first 4 hrs, intermittently for next 24 hrs and occasionally thereafter for 14 days. Particulars: in vivo. The data set is classed as organism-based. Summed up: as §3
The test system of data set [14] is Mus musculus. Kind of data set: Acute toxicity in Kunming mouse assessed as abnormal change in food consumption at 2.4 mmol/kg, po administered as single dose via gavage measured continuously for first 4 hrs, intermittently for next 24 hrs and occasionally thereafter for 14 days. The data set is classed as organism-based. Particulars: in vivo. Summed up: as §2

Amyloid-beta precursor protein (Homo sapiens), sequence (P05067 whole entry): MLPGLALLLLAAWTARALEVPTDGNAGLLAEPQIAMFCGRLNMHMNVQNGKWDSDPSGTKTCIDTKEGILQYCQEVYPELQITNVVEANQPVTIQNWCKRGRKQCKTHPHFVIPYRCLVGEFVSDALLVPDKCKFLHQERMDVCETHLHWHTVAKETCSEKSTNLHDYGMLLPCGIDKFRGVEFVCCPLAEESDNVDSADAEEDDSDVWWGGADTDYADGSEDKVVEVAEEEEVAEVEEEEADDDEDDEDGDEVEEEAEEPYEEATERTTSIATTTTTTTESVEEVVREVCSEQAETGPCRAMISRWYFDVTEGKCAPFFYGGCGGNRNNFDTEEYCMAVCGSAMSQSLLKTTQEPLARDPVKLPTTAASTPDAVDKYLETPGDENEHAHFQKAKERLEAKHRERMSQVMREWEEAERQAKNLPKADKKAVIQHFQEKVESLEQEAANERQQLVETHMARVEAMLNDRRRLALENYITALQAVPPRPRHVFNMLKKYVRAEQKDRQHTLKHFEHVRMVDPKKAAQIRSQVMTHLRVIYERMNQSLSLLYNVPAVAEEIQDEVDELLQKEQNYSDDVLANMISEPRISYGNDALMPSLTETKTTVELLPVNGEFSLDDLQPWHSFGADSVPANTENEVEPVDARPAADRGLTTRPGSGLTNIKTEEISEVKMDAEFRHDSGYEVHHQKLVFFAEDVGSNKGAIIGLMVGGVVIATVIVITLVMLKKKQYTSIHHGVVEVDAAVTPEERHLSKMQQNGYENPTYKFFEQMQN

Broadly, the IC50 is the concentration that inhibits the measured activity by half. Broadly, the inhibition is the relative decrease from the control value, in per cent. A lower inhibition goes with a response near the control. In the case of `C#CCN(C)CCCCOc1ccc2ccc(=O)oc2c1`, the IC50 in data set [1] is 27 nM; in data set [3], 3280 nM. For the same compound, the “inhibition (INH)” value in data set [2] is given as “Active”. For the same compound, the Ratio IC50 in the data set listed under Homo sapiens was determined as 121. Also, the Papp at 16 h in data set [4] turned out to be 8.92 ×10⁻⁶ cm/s. Also, the Activity entry with Mus musculus [5], with Mus musculus [7], with Mus musculus [8], in the data set on Mus musculus [9], with Mus musculus [10] and in the data set on Mus musculus [11] was “Non-Toxic” in each case. Also, the Activity result with PC-12, in the data set with Mus musculus [12], in the data set on Mus musculus [13] and in the data set with Mus musculus [14] was “Non-Toxic” each time. The inhibition in data set [6] was determined as 54%.
